Converted amounts (≈) assume the structure as drawn. The source made the active and inactive calls. The calls are words filed in the database; no cut-off is given here.
Tests used:
Murdannia keisak [1] = assay: Herbicidal activity against Murdannia keisak assessed as visual damage 125 g/ha measured after 3 weeks; format: functional, organism-based
In short: (§1)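 Flooded greenhouse pot test with soil of 1.5% total carbon, pH 5.6. Eight annual weed species sown at 0.5–1.0 cm in one pot, under 3 cm water at 28–33 °C day and 20–26 °C night. Compound in acetone/water (50/50 v/v) added gently to the water surface at the stated rate 5 days after transplanting.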

Echinochloa crus-galli [2] = assay: Herbicidal activity against 2 to 3 leaf stage Echinochloa crus-galli (barnyard grass) (barnyardgrass) at 62.5 g/ha; format: functional, organism-based
Rotala indica [3] = assay: Herbicidal activity against Rotala indica assessed as visual damage 250 g/ha measured after 3 weeks; format: functional, organism-based; in short: as §1
Cyperus difformis [4] = assay: Herbicidal activity against Cyperus difformis assessed as visual damage 62.5 g/ha measured after 3 weeks; format: functional, organism-based; in short: as §1
Echinochloa crus-galli [5] = assay: Herbicidal activity against 4 leaf stage Echinochloa crus-galli (barnyard grass) (barnyardgrass) at 250 g/ha; format: functional, organism-based
Cyperus difformis [6] = assay: Herbicidal activity against Cyperus difformis assessed as visual damage 125 g/ha measured after 3 weeks; format: functional, organism-based; in short: as §1
Pontederia vaginalis [7] = assay: Herbicidal activity against Monochoria vaginalis assessed as visual damage 500 g/ha measured after 3 weeks; format: functional, organism-based; in short: as §1
Echinochloa oryzicola [8] = assay: Herbicidal activity against Echinochloa oryzicola assessed as visual damage 500 g/ha measured after 3 weeks; format: functional, organism-based; in short: as §1
Echinochloa oryzicola [9] = assay: Herbicidal activity against Echinochloa oryzicola assessed as visual damage 125 g/ha measured after 3 weeks; format: functional, organism-based; in short: as §1
Echinochloa oryzicola [10] = assay: Herbicidal activity against Echinochloa oryzicola assessed as visual damage 1000 g/ha measured after 3 weeks; format: functional, organism-based; in short: as §1
Cyperus difformis [11] = assay: Herbicidal activity against Cyperus difformis assessed as visual damage 250 g/ha measured after 3 weeks; format: functional, organism-based; in short: as §1
Murdannia keisak [12] = assay: Herbicidal activity against Murdannia keisak assessed as visual damage 62.5 g/ha measured after 3 weeks; format: functional, organism-based; in short: as §1
[13] = Genotoxicity in Cricetulus griseus lung fibroblast assessed as mutation; format: toxicity, cell-based; settings: chinese hamster
In short: (§2)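 CHL (Chinese hamster lung fibroblast) cells kept in minimum essential medium with 5% fetal bovine serum. Harvested with 0.2% trypsin, seeded onto 50-mm dishes, and grown at 37 °C in humidified 5% CO₂/95% air.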

[14] = system: Schoenoplectiella juncoides; assay: Herbicidal activity against Schoenoplectiella juncoides assessed as visual damage 125 g/ha measured after 3 weeks; format: functional, organism-based; in short: as §1
Cyperus difformis [15] = assay: Herbicidal activity against Cyperus difformis assessed as visual damage 500 g/ha measured after 3 weeks; format: functional, organism-based; in short: as §1
[16] = system: Schoenoplectiella juncoides; assay: Herbicidal activity against Schoenoplectiella juncoides assessed as visual damage 250 g/ha measured after 3 weeks; format: functional, organism-based; in short: as §1
Pontederia vaginalis [17] = assay: Herbicidal activity against Monochoria vaginalis assessed as visual damage 250 g/ha measured after 3 weeks; format: functional, organism-based; in short: as §1
[18] = system: Schoenoplectiella juncoides; assay: Herbicidal activity against Schoenoplectiella juncoides assessed as visual damage 62.5 g/ha measured after 3 weeks; format: functional, organism-based; in short: as §1
[19] = Aquatic toxicity in Daphnia magna; format: organism-based; settings: in vivo, other: aquatic exposure
In short: (§3)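 Aquatic acute toxicity, given as LC50 in mg/L of test water.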

Cyperus difformis [20] = assay: Herbicidal activity against Cyperus difformis assessed as visual damage 1000 g/ha measured after 3 weeks; format: functional, organism-based; in short: as §1
Oryza sativa [21] = assay: Toxicity in transplanted Oryza sativa (rice) assessed as visual damage 500 g/ha measured after 5 days after transplanting; format: organism-based; settings: in vivo, 120 h
In short: (§4)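 Transplanted rice grown in flooded greenhouse pots (3 cm water; 28–33 °C day, 20–26 °C night; soil 1.5% total carbon, pH 5.6). Compound in acetone/water (50/50 v/v) applied to the water surface at the stated rate 5 days after transplanting. Injury scored visually on a 0–100 scale.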

[22] = Aquatic toxicity in Oryzias latipes (Japanese medaka); format: organism-based; settings: in vivo, other: aquatic exposure; in short: as §3
Oryza sativa [23] = assay: Toxicity in transplanted Oryza sativa (rice) assessed as visual damage 125 g/ha measured after 5 days after transplanting; format: organism-based; settings: in vivo, 120 h; in short: as §4
Ludwigia prostrata [24] = assay: Herbicidal activity against Ludwigia prostrata assessed as visual damage 500 g/ha measured after 3 weeks; format: functional, organism-based; in short: as §1
[25] = Acute toxicity in Mus musculus (mouse); format: organism-based; settings: in vivo
In short: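 Acute toxicity in mice, given as LD50 in mg/kg.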

Pontederia vaginalis [26] = assay: Herbicidal activity against Monochoria vaginalis assessed as visual damage 1000 g/ha measured after 3 weeks; format: functional, organism-based; in short: as §1
Ludwigia prostrata [27] = assay: Herbicidal activity against Ludwigia prostrata assessed as visual damage 125 g/ha measured after 3 weeks; format: functional, organism-based; in short: as §1
[28] = Genotoxicity inCricetulus griseus lung fibroblast assessed as chromosome aberration; format: toxicity, cell-based, Cricetulus griseus; settings: chinese hamster; in short: as §2
Oryza sativa [29] = assay: Toxicity in transplanted Oryza sativa (rice) assessed as visual damage 62.5 g/ha measured after 5 days after transplanting; format: organism-based; settings: in vivo, 120 h; in short: as §4
Echinochloa oryzicola [30] = assay: Herbicidal activity against Echinochloa oryzicola assessed as visual damage 250 g/ha measured after 3 weeks; format: functional, organism-based; in short: as §1
Rotala indica [31] = assay: Herbicidal activity against Rotala indica assessed as visual damage 1000 g/ha measured after 3 weeks; format: functional, organism-based; in short: as §1
Ludwigia prostrata [32] = assay: Herbicidal activity against Ludwigia prostrata assessed as visual damage 62.5 g/ha measured after 3 weeks; format: functional, organism-based; in short: as §1
Ludwigia prostrata [33] = assay: Herbicidal activity against Ludwigia prostrata assessed as visual damage 250 g/ha measured after 3 weeks; format: functional, organism-based; in short: as §1
Oryza sativa [34] = assay: Toxicity in transplanted Oryza sativa (rice) assessed as visual damage 250 g/ha measured after 5 days after transplanting; format: organism-based; settings: in vivo, 120 h; in short: as §4
Oryza sativa [35] = assay: Toxicity in transplanted Oryza sativa (rice) assessed as visual damage 1000 g/ha measured after 5 days after transplanting; format: organism-based; settings: in vivo, 120 h; in short: as §4
Pontederia vaginalis [36] = assay: Herbicidal activity against Monochoria vaginalis assessed as visual damage 125 g/ha measured after 3 weeks; format: functional, organism-based; in short: as §1
Murdannia keisak [37] = assay: Herbicidal activity against Murdannia keisak assessed as visual damage 250 g/ha measured after 3 weeks; format: functional, organism-based; in short: as §1
Rotala indica [38] = assay: Herbicidal activity against Rotala indica assessed as visual damage 500 g/ha measured after 3 weeks; format: functional, organism-based; in short: as §1
Rotala indica [39] = assay: Herbicidal activity against Rotala indica assessed as visual damage 125 g/ha measured after 3 weeks; format: functional, organism-based; in short: as §1
Ludwigia prostrata [40] = assay: Herbicidal activity against Ludwigia prostrata assessed as visual damage 1000 g/ha measured after 3 weeks; format: functional, organism-based; in short: as §1

Question: Which Activity (Murdannia keisak [1]) does the source give for Cc1ccsc1C1=NOC(C)(COCc2c(F)cccc2F)C1 (stereo not given) here?
Answer: inactive

Question: What about the Activity (Echinochloa crus-galli [2]) of the same compound?
Answer: Active

Question: What about the Activity (Rotala indica [3]) of the same compound?
Answer: Active

Question: And the Activity (Cyperus difformis [4])?
Answer: Active

Question: What about the Activity (Echinochloa crus-galli [5]) of the same compound?
Answer: Active

Question: And the Activity (Cyperus difformis [6])?
Answer: Active

Question: And the Activity (Pontederia vaginalis [7])?
Answer: Active

Question: What about the Activity (Echinochloa oryzicola [8]) of the same compound?
Answer: Active

Question: What about the Activity (Echinochloa oryzicola [9]) of the same compound?
Answer: Active

Question: What about the Activity (Echinochloa oryzicola [10]) of the same compound?
Answer: Active

Question: And the Activity (Cyperus difformis [11])?
Answer: Active

Question: And the Activity (Murdannia keisak [12])?
Answer: inactive

Question: And the Activity [13]?
Answer: Non-toxic

Question: And the Activity [14]?
Answer: inactive

Question: And the Activity (Cyperus difformis [15])?
Answer: Active

Question: What about the Activity [16] of the same compound?
Answer: inactive

Question: What about the Activity (Pontederia vaginalis [17]) of the same compound?
Answer: Active

Question: And the Activity [18]?
Answer: inactive

Question: What about the LC50 [19] of the same compound?
Answer: 2.7 µg/mL (≈ 8 µM)

Question: What about the Activity (Cyperus difformis [20]) of the same compound?
Answer: Active

Question: And the Activity (Oryza sativa [21])?
Answer: Non-toxic

Question: What about the LC50 [22] of the same compound?
Answer: 1.9 µg/mL (≈ 5.63 µM)

Question: And the Activity (Oryza sativa [23])?
Answer: Non-toxic

Question: What about the Activity (Ludwigia prostrata [24]) of the same compound?
Answer: Active

Question: And the LD50 [25]?
Answer: 5000 mg/kg

Question: What about the Activity (Pontederia vaginalis [26]) of the same compound?
Answer: Active

Question: And the Activity (Ludwigia prostrata [27])?
Answer: Active

Question: What about the Activity [28] of the same compound?
Answer: Non-toxic

Question: What about the Activity (Oryza sativa [29]) of the same compound?
Answer: Non-toxic

Question: What about the Activity (Echinochloa oryzicola [30]) of the same compound?
Answer: Active

Question: What about the Activity (Rotala indica [31]) of the same compound?
Answer: Active

Question: And the Activity (Ludwigia prostrata [32])?
Answer: Active

Question: And the Activity (Ludwigia prostrata [33])?
Answer: Active

Question: What about the Activity (Oryza sativa [34]) of the same compound?
Answer: Non-toxic

Question: And the Activity (Oryza sativa [35])?
Answer: Non-toxic

Question: What about the Activity (Pontederia vaginalis [36]) of the same compound?
Answer: Active

Question: And the Activity (Murdannia keisak [37])?
Answer: inactive

Question: And the Activity (Rotala indica [38])?
Answer: Active

Question: And the Activity (Rotala indica [39])?
Answer: Active

Question: And the Activity (Ludwigia prostrata [40])?
Answer: Active

Reference: ChEMBL document CHEMBL3046200, “5-(2,6-difluorobenzyl)oxymethyl-5-methyl-3-(3-methylthiophen-2-yl)- 1,2-isoxazoline as a useful rice herbicide” (J Agric Food Chem, 2005)
